Fewer inactive variants are shown than the library holds. A value given as a limit tells only on which side of the number the result lay.

B1: tRNA (parent)
chain: GUUCCGUUGGCGUAAUGGUAACGCGUCUCCCUCCUAAGGAGAAGACUGCGGGUUCGAGUCCCGUACGGAACG

The data set covers variants of B1. Put plainly: yeast fitness relative to wild type (ratio to wild type); higher = fitter; tRNA-Arg(CCU), competitive growth, 37 C, YPD. Summed up: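 Genotype frequency changes were the basis for Darwinian fitness relative to wild type. The frequencies came from 100-nucleotide paired-end sequencing of gene amplicons from the start population and each end population of pooled yeast strains with tRNA-Arg(CCU) gene variants at the native locus. Competition ran in YPD at 37°C for 24 hours in six replicates, genotypes needed ≥ 100 starting reads, and estimates < 0.5 were set to 0.5.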
As for C4U G12A A40U, the yeast fitness came out at 0.642.
As for C4U C5G U7G C33A A70U, the figure is ≤ 0.5.
As for C4U C5A A40C G68C, the figure is ≤ 0.5; as for C4U C27G A65U A70G, ≤ 0.5; as for C4U C22U, 0.76.
As for C4U C27U C31G C55U, the figure is ≤ 0.5; as for C4U G12C U28G C62G, ≤ 0.5.
With C4U U7A G68A, the yeast fitness was ≤ 0.5.
As for C4U G17C G18C C22A C60A C66U, the figure is ≤ 0.5.
As for C4U C11U U35A, the figure is 0.523.
As for C4U U8A C22U, the figure is ≤ 0.5; as for C4U C5G C29U U32A C33U G67U A70G, 0.54.
With C4U C24G A37G, the yeast fitness was 0.567.
As for C4U U8A U13C A57C, the figure is ≤ 0.5; as for C4U G38C A65G, 0.621.
On to C4U C29A C31G A42C A45U A69U, for which the yeast fitness is ≤ 0.5.
In the case of C4U C22G A42G, the yeast fitness came out at 0.695.
As for C4U G6A G25A U53A C66A, the figure is ≤ 0.5; as for C4U G12A C27G C34A C49A G68U, ≤ 0.5; as for C4U C49A A57C A69U, ≤ 0.5.
As for C4U G25A U54A, the figure is ≤ 0.5.
As for C4U G12A G39C C49A U64G, the figure is 0.544; as for C4U C11G A45U, 0.545; as for C4U C5G U28C G67C, 0.909.
For the variant C4U C27G A65U, the yeast fitness is ≤ 0.5.
As for C4U C31U C60A, the figure is ≤ 0.5; as for C4U C11U A45U A57U, 0.655.
As for C4U C22G U28C U59C, the figure is ≤ 0.5; as for C4U C30A A43G, 0.728.
On to C4U G39C U59G C62A, for which the yeast fitness is ≤ 0.5.
As for C4U C33A A40U, the figure is 0.564; as for C4U C5A U59C C60G, ≤ 0.5.
As for C4U C30U C31G, the figure is 0.583; as for C4U G17A C33G, ≤ 0.5; as for C4U G56A A70C, 0.754.
Take C4U C34G A69G: the yeast fitness is ≤ 0.5.
For C4U G41C G48A C61A, the yeast fitness was ≤ 0.5.
As for C4U C34U A43C A69U, the figure is 0.557.
As for C4U C31G A40G A45C U53A A70U, the figure is ≤ 0.5.
As for C4U C29G C30U, the figure is ≤ 0.5.
Take C4U C11A C22U A42U: the yeast fitness stood at 0.577.
For C4U G44C G67A, the yeast fitness was found to be 0.768.
C4U U8A A20G C24A: the yeast fitness was ≤ 0.5.
For the variant C4U U7A C49U, the yeast fitness stood at 0.58.
As for C4U C5G C60A, the figure is ≤ 0.5.
As for C4U A57C, the figure is 0.709.
As for C4U A57G, the figure is 0.872.
With C4U C30A G68A, the yeast fitness was 0.786.
As for C4U C31G C34U A43U, the figure is 0.786.
As for C4U C24G U26A U28G G68C, the figure is ≤ 0.5; as for C4U C11U A43U C55G, ≤ 0.5; as for C4U A57U A70U, 0.578.
As for C4U C11U U13C C33G A40C, the figure is ≤ 0.5; as for C4U U7A C30G C34G A40C A65U, ≤ 0.5; as for C4U G23C A40U A42G A45G G51C C61U, ≤ 0.5.
With C4U G12A U28A A42C, the yeast fitness is 0.515.
Turning to C4U C5G U28C A70C, the yeast fitness was 0.637.
As for C4U G12C U28G C62G A70U, the figure is ≤ 0.5; as for C4U A45C C61U, 0.738.
Turning to C4U C5G G9A G51C, the yeast fitness is ≤ 0.5.
As for C4U C60U C62A, the figure is ≤ 0.5; as for C4U G9C A20G A45G C61A G67A, ≤ 0.5.
Take C4U A45G U53G: the yeast fitness was ≤ 0.5.
As for C4U C24G C49U C60U C61A, the figure is 0.58; as for C4U C27U U64C, 0.757.
As for C4U G12A A14G G18A C30G C46U, the figure is ≤ 0.5; as for C4U C5G G41A A70G, ≤ 0.5.
As for C4U G9A C22G A42U G68C, the figure is ≤ 0.5; as for C4U G50A G67A, 0.553.
In the case of C4U G50A G67C, the yeast fitness is 0.578.
Consider C4U G10C A21G C30A G38C C46U A70C, for which the yeast fitness was ≤ 0.5.
As to C4U G18C A20C G39A, the yeast fitness was ≤ 0.5.
C4U U7A C30G C34G A40C: the yeast fitness amounted to 0.512.
As for C4U C11A A37C, the figure is 0.569; as for C4U G51C U59G U64C, ≤ 0.5; as for C4U C5G A15C A42C, ≤ 0.5.
Regarding C4U C66A G68C, the yeast fitness stood at 0.546.
For C4U C24G U26A U28G, the yeast fitness is 0.539.
As for C4U C61U A70G, the figure is 0.777; as for C4U C11G C34U C55U, ≤ 0.5.
As for C4U C11G C34U, the figure is 0.551; as for C4U C66U, 0.978.
As for C4U G12A A40U A65C, the figure is ≤ 0.5.
On to C4U G58C A69C, for which the yeast fitness was found to be 0.765.
For the variant C4U C60G G63C, the yeast fitness is ≤ 0.5.
On to C4U G23C A40U A42G A45G G51C C61U G63A, for which the yeast fitness was ≤ 0.5.
As for C4U C46U A69C, the figure is 0.817.
As for C4U C46U A69U, the figure is 1.16.
As for C4U G25C G68A, the figure is 0.976; as for C4U C24U C27G, ≤ 0.5.
Consider C4U C24G C34A A45C G56A C61A A65C A69C A70G, for which the yeast fitness is 0.597.
As for C4U C11G G18C U47A G63A, the figure is ≤ 0.5; as for C4U G48C G67U A69C, ≤ 0.5.
With C4U G10C A36U, the yeast fitness turned out to be 0.659.
As for C4U C49A C66U, the yeast fitness was 0.612.
Consider C4U C27A C31U C60G, for which the yeast fitness is ≤ 0.5.
As for C4U C5A A15U C34U U54C C62U, the figure is ≤ 0.5; as for C4U G12A A45C C49U, ≤ 0.5; as for C4U C11A A42G G48C A65U, 0.555.
As for C4U A45U C66G, the figure is 0.598.
As for C4U C5A G68C, the figure is 0.551; as for C4U C5G C29U G63A A65G, 0.535.
On to C4U U7C A57U C61U, for which the yeast fitness was ≤ 0.5.
As to C4U G25C A45C C46A, the yeast fitness was 0.733.
For C4U C29A G52C U54C C55A U59G, the yeast fitness is ≤ 0.5.
In the case of C4U C22G U28A A36U G51A, the yeast fitness was ≤ 0.5.
With C4U C24U C30A, the yeast fitness came out at 0.597.
Regarding C4U G25A A36C A70G, the yeast fitness is ≤ 0.5.
As for C4U G10A C22U G44C, the figure is ≤ 0.5; as for C4U G12C C49A U64C, ≤ 0.5.
Regarding C4U C24A A43G G63C, the yeast fitness is ≤ 0.5.
As for C4U U7A A36U A65G, the figure is 0.535; as for C4U C11U C33U, 0.575.
With C4U G18A A21C A36U, the yeast fitness is ≤ 0.5.
As for C4U C27U C29G A42C C55G, the figure is ≤ 0.5.
As for C4U G6A A36C, the figure is ≤ 0.5; as for C4U C22U C27U G58C, ≤ 0.5.
As for C4U G9A G67A, the figure is 0.598; as for C4U C46G C61G A65C, 0.588; as for C4U C30U U54A, ≤ 0.5.
Turning to C4U G25A A65G, the yeast fitness is 0.718.
As for C4U U7A C22U U54C C66U G68C A69U, the yeast fitness was ≤ 0.5.
As for C4U G9A C22G A42U, the figure is 0.546; as for C4U C22U G23A, ≤ 0.5; as for C4U U8A C33U A36U, 0.545.
As for C4U G9A A15U A20C C27A C61G A65C, the figure is ≤ 0.5; as for C4U C11A G67U, ≤ 0.5.
For C4U C33A A40U G68A, the yeast fitness is ≤ 0.5.
As for C4U C24G A36C A70C, the figure is ≤ 0.5; as for C4U A70G, 0.941.
As for C4U C29A G52C C55G U59G, the yeast fitness is 0.656.
As for C4U C11U G44C C49U A70U, the figure is ≤ 0.5; as for C4U G25C, 0.999.
Take C4U U7A U13A U32C G44C: the yeast fitness turned out to be 0.718.
As for C4U G48C A70U, the figure is 0.542; as for C4U C22U A45G C66G, ≤ 0.5.
As for C4U C29A A36C A40U G51A G68C, the figure is ≤ 0.5.
As for C4U G6A G44C A69U A70G, the figure is ≤ 0.5; as for C4U C11G C24A A36U A43C, 0.55; as for C4U G23A U28C G56C, ≤ 0.5.
Regarding C4U U7C C29G C49A, the yeast fitness is ≤ 0.5.
As for C4U C33G, the figure is 0.722; as for C4U C33U, 0.789.
In the case of C4U G12A C46U, the yeast fitness came to 0.728.
For the variant C4U G6A A15U A20C G25C U35A A45U, the yeast fitness is ≤ 0.5.
As for C4U G10A C11G A20G C27G A65U, the figure is ≤ 0.5.
As for C4U G10A C11G A20G C27G C29U A65U, the figure is ≤ 0.5.
As for C4U C33U G44A, the figure is ≤ 0.5.
As to C4U U8A A36C C61U, the yeast fitness is ≤ 0.5.
As for C4U C31U A43U G48A U53A, the figure is ≤ 0.5; as for C4U C24A G44C G50C U54G C61G, ≤ 0.5; as for C4U C11A A65C, 0.538.
As for C4U G41C C61A, the figure is ≤ 0.5; as for C4U G17A C22U G68C, ≤ 0.5.
As for C4U C34G U35A A42U C60U, the figure is ≤ 0.5; as for C4U G38C C61U, 0.54.
Regarding C4U G12A A40U A69C, the yeast fitness is 0.56.
As for C4U C27U G39C G52A G56A, the figure is 0.614.
As for C4U C11U C34G A40C G51C, the figure is 0.534; as for C4U C24A U47G U59C, ≤ 0.5; as for C4U C11U C22G A45U, ≤ 0.5.
As for C4U G12C C29U C31U U54G A65U G67A, the figure is ≤ 0.5; as for C4U C33A A42G, ≤ 0.5; as for C4U C5G A45G, 0.634.
On to C4U G9A U54A, for which the yeast fitness was ≤ 0.5.
As for C4U G52C C61A, the yeast fitness is 0.581.
As for C4U C33G A70G, the figure is ≤ 0.5.

Source of the values: the RNAGym collection of RNA variant scans (doi:10.1126/science.aae0568).
